Assay results reported in ChEMBL document CHEMBL1123534, “Synthesis and renal vasodilator activity of 2-chlorodopamine and N-substituted derivatives” (1986).

What was measured:
[1] = tested on: Canis familiaris; assay: Effect of compound on the renal blood flow (RBF) in alpha-blocked anesthetized dogs at a dose of 100 nmol after propranolol; assay type: functional, Canis lupus familiaris, Kidney
Outline: (§1)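 Phenoxybenzamine α-blocked anesthetized dogs, N=4-5/group (dopamine N=18). Doses given as renal-artery boluses; Δ renal blood flow in mL/min, mean ± SEM. SCH 23390 infused at 0.5 µg/kg/min iv, with doses repeated 5 min after infusion onset. After ≥1.5 h recovery, propranolol was given at 0.5 mg/kg ia over 15 min. The combined condition repeated SCH 23390 infusion with propranolol present.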

[2] = tested on: Canis familiaris; assay: Compound was tested for the renal vasodilatory activity in anesthetized dog.; assay type: functional, Canis lupus familiaris; parameters: unit not given here
Outline: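 Dogs anesthetized and α-blocked with phenoxybenzamine, with saline infused iv during blockade. Four ascending bolus doses (3-10000 nmol) given into the renal artery in 0.2 mL isotonic saline, one test compound per dog. Maximal rise in renal blood flow was taken as % of each dog's response to 100 nmol dopamine. ED30 is the dose raising flow by 30%.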

[3] = tested on: Canis familiaris; assay: Effect of compound on the renal blood flow (RBF) in alpha-blocked anesthetized dogs at a dose of 100 nmol after SCH 23390.; assay type: functional, Canis lupus familiaris, Kidney; outline: as §1
[4] = tested on: Canis familiaris; assay: Effect of compound on the renal blood flow (RBF) in alpha-blocked anesthetized dogs at a dose of 300 nmol after propranolol; assay type: functional, Canis lupus familiaris, Kidney; outline: as §1
[5] = tested on: Canis familiaris; assay: Effect of compound on the renal blood flow (RBF) in alpha-blocked anesthetized dogs at a dose of 300 nmol after SCH 23390.; assay type: functional, Canis lupus familiaris, Kidney; outline: as §1
[6] = tested on: Canis familiaris; assay: Effect of compound on the renal blood flow (RBF) in alpha-blocked anesthetized dogs at a dose of 3000 nmol after SCH 23390+propranolol; assay type: functional, Canis lupus familiaris, Kidney; outline: as §1
[7] = tested on: Canis familiaris; assay: Effect of compound on the renal blood flow (RBF) in alpha-blocked anesthetized dogs at a dose of 10000 nmol after propranolol; assay type: functional, Canis lupus familiaris, Kidney; outline: as §1
[8] = tested on: Canis familiaris; assay: Effect of compound on the renal blood flow (RBF) in alpha-blocked anesthetized dogs at a dose of 3000 nmol after propranolol; assay type: functional, Canis lupus familiaris, Kidney; outline: as §1
[9] = tested on: Canis familiaris; assay: Effect of compound on the renal blood flow (RBF) in alpha-blocked anesthetized dogs at a dose of 3000 nmol after SCH 23390.; assay type: functional, Canis lupus familiaris, Kidney; outline: as §1
[10] = tested on: Canis familiaris; assay: Effect of compound on the renal blood flow (RBF) in alpha-blocked anesthetized dogs at a dose of 10000 nmol after SCH 23390.; assay type: functional, Canis lupus familiaris, Kidney; outline: as §1
[11] = tested on: Canis familiaris; assay: Effect of compound on the renal blood flow (RBF) in alpha-blocked anesthetized dogs at a dose of 10000 nmol after SCH 23390+propranolol; assay type: functional, Canis lupus familiaris, Kidney; outline: as §1
[12] = tested on: Canis familiaris; assay: Effect of compound on the renal blood flow (RBF) in alpha-blocked anesthetized dogs at a dose of 300 nmol after SCH 23390+propranolol; assay type: functional, Canis lupus familiaris, Kidney; outline: as §1
[13] = tested on: Canis familiaris; assay: Effect of compound on the renal blood flow (RBF) in alpha-blocked anesthetized dogs at a dose of 1000 nmol after propranolol; assay type: functional, Canis lupus familiaris, Kidney; outline: as §1
[14] = tested on: Canis familiaris; assay: Effect of compound on the renal blood flow (RBF) in alpha-blocked anesthetized dogs at a dose of 1000 nmol after SCH 23390+propranolol; assay type: functional, Canis lupus familiaris, Kidney; outline: as §1
[15] = tested on: Canis familiaris; assay: Effect of compound on the renal blood flow (RBF) in alpha-blocked anesthetized dogs at a dose of 1000 nmol after SCH 23390.; assay type: functional, Canis lupus familiaris, Kidney; outline: as §1
[16] = tested on: Canis familiaris; assay: Effect of compound on the renal blood flow (RBF) in alpha-blocked anesthetized dogs at a dose of 100 nmol after SCH 23390+propranolol; assay type: functional, Canis lupus familiaris, Kidney; outline: as §1

## Cl.NCCc1ccc(O)c(O)c1Cl
[1]
  RBF: 43 mL/min
[2]
  ED30: 13.5
[3]
  RBF: 4 mL/min

## CNCCc1ccc(O)c(O)c1Cl.Cl
[1]
  RBF: 34 mL/min
[2]
  ED30: 11.5
[3]
  RBF: 8 mL/min
[4]
  RBF: 49 mL/min
[5]
  RBF: 15 mL/min

## CCCNCCc1ccc(O)c(O)c1Cl.Cl
[6]
  RBF: 2 mL/min
[2]
  ED30: 2166
[7]
  RBF: 17 mL/min
[8]
  RBF: 11 mL/min
[9]
  RBF: 11 mL/min
[10]
  RBF: 17 mL/min
[11]
  RBF: 5 mL/min

## CCNCCc1ccc(O)c(O)c1Cl.Cl
[2]
  ED30: 67.4
[12]
  RBF: 2 mL/min
[4]
  RBF: 25 mL/min
[13]
  RBF: 40 mL/min
[14]
  RBF: 2 mL/min
[15]
  RBF: 32 mL/min
[5]
  RBF: 22 mL/min

## NCCc1ccc(O)c(O)c1 [DOPAMINE]
[1]
  RBF: 69 mL/min
[16]
  RBF: 14 mL/min
[3]
  RBF: 15 mL/min
